According to ChEMBL document CHEMBL4334484, “Polyketides and a Dihydroquinolone Alkaloid from a Marine-Derived Strain of the Fungus Metarhizium marquandii” (2019):
The source made the active and inactive calls. The rule behind the calls is not given here.

Legend:
L5178Y = experiment: Cytotoxicity against mouse L5178Y cells assessed as cell growth inhibition at 10 ug/ml measured after 72 hrs by MTT assay; assay type: functional, cell-based
In short: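 L5178Y mouse lymphoma cells, MTT read-out relative to untreated controls, compounds at 10 μg/mL. Negative control: medium with 0.1% ethylene glycol monomethyl ether/DMSO; kahalalide F positive control. Three independent experiments, each in triplicate.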

[1] = test system: Mycobacterium tuberculosis; experiment: Antibacterial activity against Mycobacterium tuberculosis by CLSI protocol based broth microdilution method; assay type: functional
In short: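 Broth microdilution per CLSI guidelines. Serial 2-fold dilutions up to a highest tested concentration of 64 μg/mL, with DMSO diluted along with the compounds. Rifampicin served as positive control.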

Staphylococcus aureus [2] = experiment: Antibacterial activity against Staphylococcus aureus ATCC 29213 by CLSI protocol based broth microdilution method; assay type: functional
In short: (§1)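 Serial 2-fold dilutions, DMSO diluted along with compounds; highest concentration tested 64 μg/mL. Moxifloxacin positive control for S. aureus, rifampicin for A. baumanii and P. aeruginosa.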

Staphylococcus aureus [3] = experiment: Antibacterial activity against Staphylococcus aureus ATCC 700699 by CLSI protocol based broth microdilution method; assay type: functional; in short: as §1
Acinetobacter baumannii = experiment: Antibacterial activity against Acinetobacter baumannii BAA 1605 by CLSI protocol based broth microdilution method; assay type: functional; in short: as §1
Pseudomonas aeruginosa = experiment: Antibacterial activity against Pseudomonas aeruginosa 27853 by CLSI protocol based broth microdilution method; assay type: functional; in short: as §1

## O=C1Nc2ccccc2[C@](O)(c2cccc(O)c2)[C@H]1O
L5178Y
  Activity: inactive
[1]
  MIC: > 100 µM
Staphylococcus aureus [2]
  MIC: > 100 µM
Staphylococcus aureus [3]
  MIC: > 100 µM
Acinetobacter baumannii
  MIC: > 100 µM
Pseudomonas aeruginosa
  MIC: > 100 µM

## CC(=O)c1cc(C)c(O)c(CC2=C(O)C(CC(=O)O)OC2=O)c1O (racemic)
L5178Y
  Activity: inactive
[1]
  MIC: > 100 µM
Staphylococcus aureus [2]
  MIC: > 100 µM
Staphylococcus aureus [3]
  MIC: > 100 µM
Acinetobacter baumannii
  MIC: > 100 µM
Pseudomonas aeruginosa
  MIC: > 100 µM
